The text below walks through data of publication PMC7191207 (Heliyon, 2020).

Series [1] is described as follows: Stability tests of QC samples in pooled human plasma. The class given is physicochemical. The conditions noted are these: for degradation of QC samples: QC low, medium and high. The gist of the method: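 QC samples (12, 120, 900 ng/mL) spiked into pooled human plasma in triplicate, then held at bench top, in the autosampler, or 1 month at -80 °C. Extraction: diethyl ether liquid-liquid, dried under nitrogen at 37 °C, reconstituted in mobile phase. Analysis: C18 LC-MS/MS with positive ESI MRM (438.3/357.2) against a 1/x2-weighted calibration (5–1000 ng/mL). Accuracy = measured/nominal × 100%.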

Series [2] is classed as in vivo, human. The conditions noted are these: oral 800 mg daily. The gist of the method:
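Plasma from patients on oral 800 mg daily for at least one week, excluding combined TKI therapy; blood centrifuged at 3000 rpm, plasma stored at -20 °C. Free fraction by rapid equilibrium dialysis (8000 Da cut-off) against PBS at 37 °C, 250 rpm, 6 h, in technical duplicates. Quantified by C18 HPLC with positive-ESI MRM, erlotinib internal standard, calibration 5–1000 ng/mL.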

In a further series the test system is renal cancer patients. The conditions noted are these: renal cancer patients in clinical trials, up; cited from earlier work.
The next series deals with albumin. The conditions noted are these: mainly bound to albumin; cited from earlier work.
A short description of series [3]: Calculated hepatic extraction ratio. The conditions noted are these: low (<0.3).

SMILES strings stand for the structures. Read-outs that look alike come from different tables or passages of the source.

`Cc1ccc(Nc2nccc(N(C)c3ccc4c(C)n(C)nc4c3)n2)cc1S(N)(=O)=O` [pazopanib, Pazopanib]: the “degradation of QC samples” value in series [1] (1 month of storage at -80 °C) is “No significant degradation”; in series [1] (auto sampler conditions), “No significant degradation”; in series [1] (bench top conditions) it was “No significant degradation”; in series [1] (three freeze-thaw cycles), “did not result in significant degradation”. Moreover, the “Stability, Accuracy (%) from nominal concentration” value in series [1] (Autosampler: extracted samples stored for 14 h at room temperature, 12 ppb) turned out to be 96.45%; in series [1] (Autosampler: extracted samples stored for 14 h at room temperature, 120 ppb), 96.56%; in series [1] (Autosampler: extracted samples stored for 14 h at room temperature, 900 ppb) it was 96.02%; in series [1] (Bench Top: plasma samples stored at room temperature for 8h, 12 ppb) it was 113.11%; in series [1] (Bench Top: plasma samples stored at room temperature for 8h, 120 ppb) it was 93.21%; in series [1] (Bench Top: plasma samples stored at room temperature for 8h, 900 ppb), 97.02%. The “Stability, Accuracy (%) from nominal concentration” value in series [1] (Freeze Thaw: three freeze thaw cycles, 12 ppb) turned out to be 93.79%; in series [1] (Freeze Thaw: three freeze thaw cycles, 120 ppb), 93.50%; in series [1] (Freeze Thaw: three freeze thaw cycles, 900 ppb), 100.49%; in series [1] (Long Term: stored at -80 °C for 1 month, 12 ppb) it was 100.58%; in series [1] (Long Term: stored at -80 °C for 1 month, 120 ppb), 113.89%; in series [1] (Long Term: stored at -80 °C for 1 month, 900 ppb), 114.23%. Besides, the free drug concentration in series [2] (17 patients' plasma samples, mean ± standard deviation) stood at 5.84 ± 3.02 ng/mL. The results for the “Plasma free drug concentration (Median ± Interquartile range)” value in series [2] (patients with low albumin level (<40 g/L) (n = 7)), in series [2] (patients with normal albumin level (n = 8)) and in series [2] (patients with very low albumin level (<30 g/L) (n = 2)) were 6.49 ± 3.65 ng/mL, 4.88 ± 2.71 ng/mL and 3.44 ± 1.32 ng/mL, respectively. Further, in the series with renal cancer patients, the “proportion of patients with increases in serum transaminases and bilirubin” value is 40–50%. The plasma protein binding with albumin is more than 99.9%. Also, in series [3], the “calculated hepatic extraction ratio” value is recorded as 0.00346.
